Laboratory results as given in article PMC5760825 (Journal of Pharmaceutical Analysis, 2011).
Read-outs that look alike come from different tables or passages of the source.

Experiments:
[1] = type: in vivo, human (healthy Chinese volunteers); conditions: for Cmax: plasma
Summary of the method: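 Open-label, randomized, parallel-group study. Thirty healthy volunteers (5 men, 5 women per group) took single oral doses of 500, 1000 or 1500 mg glucosamine sulfate, as dispersible tablets, with 250 mL water after an overnight fast. The 500 mg group continued at 500 mg t.i.d. for 7 days, with troughs on days 4–7. Heparinized plasma was taken from 0 to 24 h. Cmax came from the observed curves, other parameters from non-compartmental analysis, and group differences from ANOVA.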

[2] = type: in vitro ADME, human; conditions: for Stability, Accuracy (% of nominal conc.): plasma
Summary of the method: (§1)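 Glucosamine was spiked into blank human matrix at low and high QC levels: plasma 0.020 and 1.66 μg/mL, urine 2.21 and 42.7 μg/mL, n=2. Freeze-thaw used 24 h at −20 °C, thawing at room temperature and 12 h refreezing, up to three cycles. Short-term storage was 8 h at room temperature and long-term storage up to 60 days at −20 °C. Samples were compared with fresh references and accuracy given as found versus nominal.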

[3] = type: in vitro ADME, human; conditions: urine
Summary of the method: as §1

[4] = type: in vivo, human (healthy Chinese volunteers); conditions: n=10; for Urine excretion (% of dose): single oral dose 1000 mg, mean±SD
[5] = cited from earlier work
[6] = before administration, Chinese volunteers, n=30
[7] = multiple doses 500 mg t.i.d., 7th day, mean±SD, n=10
[8] = single oral dose 500 mg, mean±SD, n=10
[9] = single oral dose 1000 mg, mean±SD, n=10
[10] = single oral dose 1500 mg, mean±SD, n=10
[11] = before administration, Chinese volunteers

In the case of 2-amino-2-deoxy-D-glucose [glucosamine], the “accumulation after multiple doses” value ([1]; 500 mg t.i.d. for 7 consecutive days vs single dose) is reported as “no significant accumulation effects”, the “dose linearity of absorption (dose-normalized AUC and Cmax)” value ([1]; 1500 mg vs 500 and 1000 mg dose groups, P<0.05) is reported as “non-linear absorption at higher doses” and the “time at which peak concentration was reached” value ([1]; after oral administration, all dose groups) is reported as “about 2 h”. The “plasma glucosamine baseline levels, mean” value [1, 6] was 16.7 ± 26.9 ng/mL, the “plasma glucosamine baseline levels, range” value [1, 6] was 0 to 120 ng/mL and the “AUC0–10” value [1, 7] was 1020 ± 240 ng·h/mL. The “AUC0–∞” value [1, 7] was 1020 ± 240 ng·h/mL, the AUCss [1, 7] was 1000 ± 240 ng·h/mL and the Css_av [1, 7] was 125 ± 31 ng/mL. For the same substance, the Css_min [1, 7] was 59 ± 56 ng/mL, the DF [1, 7] was 1.90±0.93% and the “MRT0–10” value [1, 7] was 2.70 ± 0.34 h. For the same substance, the Tmax [1, 7] was 1.90 ± 1.10 h, the t1/2 [1, 7] was 1.41 ± 0.76 h and the Cmax [1, 7] was 294 ± 76 ng/mL. For the same substance, the “time at which plasma glucosamine was eliminated to the baseline level” value ([1]; post-dosing) was “about 10 h”, the “AUC0–10” value [1, 8] was 1420 ± 200 ng·h/mL and the “AUC0–∞” value [1, 8] was 1430 ± 210 ng·h/mL. The “MRT0–10” value [1, 8] was 3.18 ± 0.71 h, the Tmax [1, 8] was 2.60 ± 1.39 h and the t1/2 [1, 8] was 1.17 ± 0.40 h. For the same substance, the “AUC0–10” value [1, 9] was 3370 ± 1020 ng·h/mL, the “AUC0–∞” value [1, 9] was 3420 ± 1010 ng·h/mL and the “MRT0–10” value [1, 9] was 3.57 ± 0.24 h. It also gave a Tmax [1, 9] of 2.70 ± 0.86 h, a t1/2 [1, 9] of 1.32 ± 0.35 h and a Cmax [1, 9] of 795 ± 280 ng/mL. For the same substance, the “AUC0–10” value [1, 10] was 4030 ± 1280 ng·h/mL, the “AUC0–∞” value [1, 10] was 4180 ± 1400 ng·h/mL and the “MRT0–10” value [1, 10] was 3.30 ± 0.61 h. It also gave a Tmax [1, 10] of 1.90 ± 0.84 h, a t1/2 [1, 10] of 1.36 ± 0.94 h and a Cmax [1, 10] of 925 ± 280 ng/mL. For the same substance, the “Stability, Accuracy (% of nominal conc.)” value ([2]; 0.020 μg/mL, Freeze-thaw (n=3)) was 100.0%, the “Stability, Accuracy (% of nominal conc.)” value ([2]; 0.020 μg/mL, Long-term after 60 d (−20 °C)) was 90.0% and the “Stability, Accuracy (% of nominal conc.)” value ([2]; 1.660 μg/mL, Freeze-thaw (n=3)) was 105.2%. For the same substance, the “Stability, Accuracy (% of nominal conc.)” value ([2]; 1.660 μg/mL, Long-term after 60 d (−20 °C)) was 106.6%, the “Stability, Accuracy (% of nominal conc.)” value ([2]; 1.660 μg/mL, Short-term after 8 h (25 °C)) was 98.4% and the “stability in plasma and urine under different storage conditions” value ([2]; three freeze-thaw cycles, 8 h bench-top, −20 °C up to 2 months, plasma and urine) was “stable”. For the same substance, the “Stability, Accuracy (% of nominal conc.)” value ([3]; 2.21 μg/mL, Freeze-thaw (n=3)) was 106.6%, the “Stability, Accuracy (% of nominal conc.)” value ([3]; 2.21 μg/mL, Long-term after 60 d (−20 °C)) was 99.2% and the “Stability, Accuracy (% of nominal conc.)” value ([3]; 2.21 μg/mL, Short-term after 8 h (25 °C)) was 104.2%. For the same substance, the “Stability, Accuracy (% of nominal conc.)” value ([3]; 42.7 μg/mL, Freeze-thaw (n=3)) was 105.3%, the “Stability, Accuracy (% of nominal conc.)” value ([3]; 42.7 μg/mL, Long-term after 60 d (−20 °C)) was 103.7% and the “Stability, Accuracy (% of nominal conc.)” value ([3]; 42.7 μg/mL, Short-term after 8 h (25 °C)) was 111.2%. For the same substance, the “urine glucosamine levels (baseline), mean” value [4, 11] was 4.96 ± 1.74 µg/mL, the “urine glucosamine levels (baseline), range” value [4, 11] was 2.79 to 8.07 µg/mL and the “Urine excretion (% of dose)” value ([4]; 0–3 h after dosing) was 0.434±0.300%. For the same substance, the “Urine excretion (% of dose)” value ([4]; 0–6 h after dosing) was 1.39±1.45%, the “Urine excretion (% of dose)” value ([4]; 0–10 h after dosing) was 1.83±1.84% and the “Urine excretion (% of dose)” value ([4]; 0–14 h after dosing) was 1.90±1.86%. The “Urine excretion (% of dose)” value ([4]; 0–24 h after dosing) was 1.99±1.86%, the “plasma glucosamine baseline levels, mean value” ([5]; Caucasian volunteers) was 45.3 ng/mL and the “Endogenous level of glucosamine in human plasma” value ([5]; human plasma) was 10 to 200 ng/mL.
